In ChEMBL document CHEMBL1125865, “Synthesis, antibacterial activities, and pharmacological properties of enantiomers of temafloxacin hydrochloride” (J Med Chem, 1991):

Legend:
Rattus norvegicus [1] = experiment: Effect on the spontaneous locomotor activity of rats at 0-15 min upon ip administration of the compounds at a dose of 15 mg/kg; format: functional; conditions: route intraperitoneal
In short: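 Rats were dosed ip; methylcellulose served as vehicle, and treatments were assigned randomly. Thirty minutes after dosing, each rat was placed in its own circular activity chamber. Activity was counted as photocell beam interruptions and recorded at 15 and 60 min after the test started. Values are mean counts ± SEM.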

Rattus norvegicus [2] = experiment: Effect on the spontaneous locomotor activity of rats at 0-15 min upon ip administration of the compounds at a dose of 1 mg/kg; format: functional; conditions: route intraperitoneal
In short: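 Rats were given test agent or methylcellulose vehicle (ip or po, per line), with treatments in random order. 30 min after dosing, each rat went into an individual circular activity chamber. Locomotion was counted as photocell-beam interruptions, recorded at 15 and 60 min from test start and reported as mean counts ± SEM.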

SMILES | Mean activity counts (Rattus norvegicus [1]) | Mean activity counts (Rattus norvegicus [2])
CN(C)CCCN1c2ccccc2Sc2ccc(Cl)cc21 [CHLORPROMAZINE] | 31 | 
CN[C@@H](C)Cc1ccccc1 [METHAMPHETAMINE] |  | 1462
